Consider 19 molecules from ChEMBL document CHEMBL2086343, “Design, synthesis and antibacterial activity of minor groove binders: the role of non-cationic tail groups” (Eur J Med Chem, 2012).

Molecules are shown by their SMILES. Values after ≈ are worked out from the molar mass of the structure shown. Active and inactive are the calls of the source. The rule behind the calls is not given here.

Series [1] concerns the target hERG (KCNH2) (Homo sapiens, UniProt Q12809). The experiment in a line: Displacement of [3H]astemizole from human hERG transfected in HEK293 cells at 10 uM after 1 hr by scintillation counter. In kind it is cell-based. The conditions noted are these: HEK293 cells transfected with human hERG, probe [3H]astemizole. In short, it runs like this:
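Membranes came from hERG-transfected HEK293 cells (grown at 37 °C, 5% CO₂), homogenised and spun at 200,000 g. About 200,000 cells per tube were incubated 1 h at 30 °C with 0.5 nM [³H]astemizole and compound at 10 µM in HEPES pH 7.4 buffer. Non-specific binding was set with 10 µM unlabelled astemizole. Samples were filtered (GF/B) and counted by scintillation. Triplicates, n = 3.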
Background: Displacement assays read how much labelled ligand stays bound in the presence of the test substance.

The subject of series [2] is Staphylococcus aureus. The experiment in a line: Antibacterial activity against Staphylococcus aureus. Format: functional.
Series [3] has as its system Nucleic Acid. The experiment in a line: Binding affinity to HexA DNA at <10 uM after 30 mins by DNase 1 footprinting assay. In kind it is nucleic-acid assay. In short, it runs like this: (§1)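 DNase I footprinting used 3'-end radiolabelled DNA (<10 nM) in 10 mM Tris-HCl pH 7.5 with 0.1 mM EDTA. It was incubated with ligand for at least 30 min at room temperature, then digested 1 min with about 0.01 units/mL DNase I (with NaCl, MgCl₂, MnCl₂). Fragments were resolved on 8% denaturing polyacrylamide/8 M urea gels and read by phosphorimaging.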

The test system of series [4] is Nucleic Acid. The experiment in a line: Binding affinity to 5'GCGATATATGCG3' DNA sequence assessed as change in melting temperature by thermal denaturation assay. In kind it is nucleic-acid assay. The gist of the method:
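Oligonucleotide and its complement at 6×10^-6 M, mixed with MGB at the chosen ratio, in 10 mM PBS pH 7.4 with 50 mM NaCl. Heated 10→80 °C and cooled 80→10 °C at 0.5 °C/min. Absorbance was read at 260 nm, and Tm was taken from the derivative maxima.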

The subject of series [5] is Nucleic Acid. The experiment in a line: Binding affinity to HexB DNA at <10 uM after 30 mins by DNase 1 footprinting assay. Format: nucleic-acid assay.
Series [6] deals with Nucleic Acid. The experiment in a line: Binding affinity to HexRev DNA at <10 uM after 30 mins by DNase 1 footprinting assay. Format: nucleic-acid assay. The gist of the method:
as §1

Sequence of hERG (KCNH2) (Q12809 whole entry): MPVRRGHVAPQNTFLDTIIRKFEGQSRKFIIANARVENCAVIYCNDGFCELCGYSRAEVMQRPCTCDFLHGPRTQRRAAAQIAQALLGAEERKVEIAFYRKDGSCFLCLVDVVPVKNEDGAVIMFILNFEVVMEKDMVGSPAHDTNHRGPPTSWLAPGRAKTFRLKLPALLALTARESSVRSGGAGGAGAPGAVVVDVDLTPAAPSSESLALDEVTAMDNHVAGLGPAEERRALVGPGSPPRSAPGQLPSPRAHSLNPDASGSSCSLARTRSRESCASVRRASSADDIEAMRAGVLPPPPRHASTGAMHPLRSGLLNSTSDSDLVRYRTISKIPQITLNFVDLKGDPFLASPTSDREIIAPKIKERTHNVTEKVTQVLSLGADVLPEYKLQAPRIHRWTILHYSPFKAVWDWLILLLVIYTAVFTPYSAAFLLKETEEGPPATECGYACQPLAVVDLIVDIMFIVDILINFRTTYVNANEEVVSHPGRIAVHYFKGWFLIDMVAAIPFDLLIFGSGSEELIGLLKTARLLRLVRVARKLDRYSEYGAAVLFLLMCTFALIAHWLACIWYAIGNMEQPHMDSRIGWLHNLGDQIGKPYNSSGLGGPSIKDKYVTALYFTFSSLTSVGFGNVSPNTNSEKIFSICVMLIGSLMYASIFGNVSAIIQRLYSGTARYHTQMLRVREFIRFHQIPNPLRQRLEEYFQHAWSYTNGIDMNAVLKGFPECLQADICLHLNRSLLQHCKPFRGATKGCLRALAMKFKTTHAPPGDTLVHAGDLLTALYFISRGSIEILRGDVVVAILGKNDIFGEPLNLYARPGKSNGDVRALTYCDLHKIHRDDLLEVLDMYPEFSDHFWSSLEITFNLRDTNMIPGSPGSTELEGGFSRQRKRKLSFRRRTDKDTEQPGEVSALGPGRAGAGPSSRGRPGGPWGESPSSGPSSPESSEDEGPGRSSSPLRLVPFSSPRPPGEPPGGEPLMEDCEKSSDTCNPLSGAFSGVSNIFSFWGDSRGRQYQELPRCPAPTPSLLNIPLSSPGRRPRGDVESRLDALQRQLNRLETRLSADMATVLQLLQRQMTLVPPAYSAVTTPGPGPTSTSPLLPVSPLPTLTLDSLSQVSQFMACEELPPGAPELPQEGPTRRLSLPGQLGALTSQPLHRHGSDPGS

As usually defined, the inhibition is the drop in the measured response relative to a control, in per cent. A higher inhibition goes with a response far below the control. As usually defined, the MIC is the lowest concentration that inhibits growth of the organism. In the case of `Cn1cc(NC(=O)c2cc(NC(=O)c3ccc(/C=C/c4cnc5ccccc5c4)cc3)cn2C)cc1C(=O)NCCNC(=O)C(F)(F)F`, the inhibition at 1 h, 10 µM in series [1] is 24%. The molecule further gave an MIC in series [2] of 12.5 µM (≈ 8.22 µg/mL).

Turning to `COc1cccc(/C=C/c2ccc(C(=O)Nc3cc(C(=O)Nc4cc(C(=O)NCCNC(=N)N)n(C)c4)n(C)c3)cc2)c1`, the inhibition at 1 h, 10 µM in series [1] was 69%. In series [2], this molecule had an MIC of 25 µM (≈ 14.6 µg/mL).

Broadly, the ΔTm is the shift of the melting midpoint relative to a reference. For `Cn1cc(NC(=O)c2cc(NC(=O)c3ccc(/C=C/c4cnc5ccccc5c4)cc3)cn2C)cc1C(=O)NCCNC(=N)N`, the MIC in series [2] turned out to be 7.8 µM (≈ 4.71 µg/mL). Further, the result in series [3], in series [5] and in series [6] was Active. Also, in series [4], the ΔTm is 29 °C.

As to `COc1cccc(/C=C/c2ccc(C(=O)Nc3cc(C(=O)Nc4cc(C(=O)NCCOC(C)=O)n(C)c4)n(C)c3)cc2)c1`, in series [2], the MIC entry was “inactive”.

Turning to `CN/C(=C\[N+](=O)[O-])NCCNC(=O)c1cc(NC(=O)c2cc(NC(=O)c3ccc(/C=C/c4cnc5ccccc5c4)cc3)cn2C)cn1C`, the inhibition at 1 h, 10 µM in series [1] was 51%. The molecule also registered an MIC in series [2] of 2.5 µM (≈ 1.65 µg/mL). The result in series [3], in series [5] and in series [6] was Active. Further, the ΔTm in series [4] is 16 °C.

In the case of `COc1ccc(/C=C/c2ccc(C(=O)Nc3cc(C(=O)Nc4cc(C(=O)NCCNC(=N)N)n(C)c4)n(C)c3)cn2)cc1`, the MIC entry in series [2] was “inactive”.

For the molecule `CN/C(=N\C#N)NCCNC(=O)c1cc(NC(=O)c2cc(NC(=O)c3ccc(/C=C/c4cccc(OC)c4)cc3)cn2C)cn1C`, the inhibition at 1 h, 10 µM in series [1] was 58%. Further, the MIC result in series [2] was “inactive”.

Molecule `COc1cccc(/C=C/c2ccc(C(=O)Nc3cc(C(=O)Nc4cc(C(=O)NCCNC(=O)OC(C)(C)C)n(C)c4)n(C)c3)cc2)c1` registered an inhibition at 1 h, 10 µM in series [1] of 36%. Moreover, the MIC result in series [2] is “inactive”.

Regarding `CN/C(=C\[N+](=O)[O-])NCCNC(=O)c1cc(NC(=O)c2cc(NC(=O)c3ccc(/C=C/c4cccc(OC)c4)cc3)cn2C)cn1C`, the MIC result in series [2] is “inactive”.

Molecule `COc1cccc(/C=C/c2ccc(C(=O)Nc3cc(C(=O)Nc4cc(C(=O)NCCN5CCOCC5)n(C)c4)n(C)c3)cc2)c1` returned an inhibition at 1 h, 10 µM in series [1] of 65%. In addition, 2 µM (≈ 1.22 µg/mL) was the least that counted as inhibitory in series [2] (MIC).

In turn, `COc1ccc(/C=C/c2ccc(C(=O)Nc3cc(C(=O)Nc4cc(C(=O)NCCN5CCOCC5)n(C)c4)n(C)c3)cn2)cc1` registered an inhibition at 1 h, 10 µM in series [1] of 58%. The MIC in series [2] is 6.25 µM (≈ 3.82 µg/mL).

For `Cn1cc(NC(=O)c2cc(NC(=O)c3ccc(/C=C/c4cnc5ccccc5c4)cc3)cn2C)cc1C(=O)NCCN1CCOCC1` [MGB-BP-3], the inhibition at 1 h, 10 µM in series [1] came to 65%. The MIC in series [2] came out at 0.12 µM (≈ 0.0758 µg/mL).

On to `COc1ccc(/C=C/c2ccc(C(=O)Nc3cc(C(=O)Nc4cc(C(=O)NCCOC(C)=O)n(C)c4)n(C)c3)cn2)cc1`, for which the MIC result in series [2] was “inactive”.

The molecule `CN/C(=N\C#N)NCCNC(=O)c1cc(NC(=O)c2cc(NC(=O)c3ccc(/C=C/c4cnc5ccccc5c4)cc3)cn2C)cn1C` yielded an inhibition at 1 h, 10 µM in series [1] of 54%. In addition, the MIC entry in series [2] is “inactive”.

In the case of `CN(C)CCCNC(=O)c1cc(NC(=O)c2cc(NC(=O)c3ccc(/C=C/c4cnc5ccccc5c4)cc3)cn2C)cn1C`, the inhibition at 1 h, 10 µM in series [1] amounted to 60%. In series [2], this molecule registered an MIC of 25 µM (≈ 15.1 µg/mL).

The molecule `COc1cccc(/C=C/c2ccc(C(=O)Nc3cc(C(=O)Nc4cc(C(=O)NCCO)n(C)c4)n(C)c3)cc2)c1` gave an inhibition at 1 h, 10 µM in series [1] of 32%. Further, the MIC result in series [2] was “inactive”.

With `Cn1cc(NC(=O)c2cc(NC(=O)c3ccc(/C=C/c4cnc5ccccc5c4)cc3)cn2C)cc1C(=O)NCCN`, in series [1], the inhibition at 1 h, 10 µM was 55%. Also, in series [2], the MIC entry is “inactive”.

In the case of `COc1ccc(/C=C/c2ccc(C(=O)Nc3cc(C(=O)Nc4cc(C(=O)NCCO)n(C)c4)n(C)c3)cn2)cc1`, in series [2], the MIC result is “inactive”.

The molecule `CN/C(=C\[N+](=O)[O-])NCCNC(=O)c1cc(NC(=O)c2cc(NC(=O)c3ccc(/C=C/c4ccc(OC)cc4)nc3)cn2C)cn1C` gave an MIC in series [2] of 31 µM (≈ 19.9 µg/mL).
